# Measured values collected from several papers.
# Protocols differ between the studies behind these lines. pEC50, pIC50: −log10 of the molar value.
# Read-out: cell growth or viability
SMILES,cell line,technique,tested at,time,quantity,result
COc1ccc2/c(=N/c3ccccc3NC(=O)CN)cc(-c3ccc4c(c3)OCCO4)oc2c1,MDA-MB-231,CCK-8,1 µM,,inhibition,12.6%
COc1cc(C(=O)c2nc(-c3ccncc3)c[nH]2)cc(OC)c1OC,A-375,MTS,,72 h,pIC50,< 6.00
Oc1cccc(-c2nc(N3CCOCC3)c3oc4ncccc4c3n2)c1,MDA-MB-231,CCK-8,1 µM,,inhibition,18.8%
O=C(Nc1ccc(Oc2nc3ccccc3n3cnnc23)cc1)Nc1cccc(Cl)c1,MDA-MB-231,MTT,3.125 µM,24 h,viability,100%
CN(C)c1ccc(Nc2nc(-c3ccncc3)nc3c2CC(N)CC3)cc1 (centres unmarked),A-375,MTT,,,pIC50,4.90
O=c1[nH]cc(F)c(=O)[nH]1,C32,SRB,,72 h,IC50,0.59 µg/mL
O=C(Nc1ccccc1/N=c1\cc(-c2ccc3c(c2)OCO3)oc2ccccc12)N1CCOCC1,MDA-MB-231,CCK-8,1 µM,,inhibition,-4.28%
COc1cc(C(=O)c2nc(-c3cccc4c3CC(=O)N4)c[nH]2)cc(OC)c1OC,A-375,MTS,,72 h,pIC50,7.56
CNC(=O)c1cc(Oc2ccc(NC(=O)Nc3ccc(Cl)c(C(F)(F)F)c3)cc2)ccn1,MDA-MB-231,MTT,3.125 µM,24 h,viability,70.2%
C[C@H](N)C(=O)Nc1ccccc1/N=c1\cc(-c2ccc3c(c2)OCO3)oc2ccccc12,MDA-MB-231,CCK-8,1 µM,,inhibition,7.31%
COc1cc(C(=O)c2nc(-c3cccc4c3CCN4)c[nH]2)cc(OC)c1OC,A-375,MTS,,72 h,pIC50,7.66
Cc1nc(Nc2ncc(C(=O)Nc3c(C)cccc3Cl)s2)cc(N2CC[C@H](O)C2)n1,L-82,ATP luminescence,,72 h,pIC50,< 5.00
NCCC(=O)Nc1ccccc1/N=c1\cc(-c2ccc3nc(N)oc3c2)oc2cc(O)ccc12,MDA-MB-231,CCK-8,1 µM,,inhibition,22%
COc1cccc(NC(=O)Nc2ccc(Oc3nc4ccccc4n4cnnc34)cc2)c1,MDA-MB-231,MTT,50 µM,24 h,viability,32.4%
COc1cc(C(=O)c2nc(-c3cccc4[nH]ccc34)cs2)cc(OC)c1OC,A-375,MTS,,72 h,pIC50,8.25
O=C(Nc1ccc(Cl)cc1)Nc1ccc(Oc2nc3ccccc3n3cnnc23)cc1,MDA-MB-231,MTT,25 µM,24 h,viability,77.3%
C[C@H](N)C(=O)Nc1ccccc1/N=c1\cc(-c2ccc3c(c2)OCCO3)oc2c([N+](=O)[O-])cccc12,MDA-MB-231,CCK-8,1 µM,,inhibition,-3.63%
O=C(Nc1ccccc1)Nc1ccc(Oc2nc3ccccc3n3cnnc23)cc1,MDA-MB-231,MTT,25 µM,24 h,viability,70.1%
C[C@H]1CNCCN1c1nccc(-c2noc3c2CCC[C@@]32CCCc3sc(N)c(C#N)c32)n1,A-375,,,5 days,pEC50,5.30
COc1cc(C(=O)c2nc(-c3cccc4[nH]nnc34)c[nH]2)cc(OC)c1OC,A-375,MTS,,72 h,pIC50,7.20
NCCC(=O)Nc1ccccc1/N=c1\cc(-c2ccc3nc(N)oc3c2)oc2ccccc12,MDA-MB-231,CCK-8,1 µM,,inhibition,68.6%
C=C1C[C@@]23CC[C@H]4[C@@](C)(CCC[C@@]4(C)C(=O)O)[C@@H]2CC[C@@H]1C3,MRC5,MTT,,75 h,pIC50,4.00
COc1cc(C(=O)c2nc(-c3cccc4[nH]ccc34)c(C)[nH]2)cc(OC)c1OC,A-375,MTS,,72 h,pIC50,7.79
